Experimental data: ChEMBL document CHEMBL1134845, “Syntheses and biological activities of a novel group of steroidal derived inhibitors for human Cdc25A protein phosphatase” (J Med Chem, 2001)

How the values were obtained:
HT-29 [1] = assay: Growth inhibitory activity was determined against HT-29 cancer cell line colon cancer; assay type: functional, Homo sapiens; conditions: Homo sapiens, HT-29
Procedure, shortened: (§1)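 NCI 60 human tumour cell line screen run at the National Cancer Institute. Cell growth and viability read with the protein stain sulforhodamine B, which binds basic amino acids of cells left attached after washing. […] MG MID is the mean GI50 calculated over all panels.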

PC-3 = assay: Growth inhibitory activity was determined against PC-3 cancer cell line of Prostate cancer; assay type: functional; conditions: Homo sapiens; procedure, shortened: as §1
BT-549 (Homo sapiens) = assay: Growth inhibitory activity was determined against BT-549 cancer cell line of Breast cancer; conditions: Homo sapiens, BT-549
SF-539 = assay: Growth inhibitory activity was determined against SF-539 cancer cell line of CNS cancer; assay type: functional; conditions: Homo sapiens; procedure, shortened: as §1
SF-268 = assay: Growth inhibitory activity was determined against SF-268 cancer cell line of CNS cancer; assay type: functional; conditions: Homo sapiens; procedure, shortened: as §1
UO-31 [2] = assay: Growth inhibitory activity was determined against UO-31 cancer cell line of renal cancer; assay type: functional; conditions: Homo sapiens; procedure, shortened: as §1
OVCAR-3 [3] = assay: Growth inhibitory activity was determined against OVCAR-3 cancer cell lines of Ovarian cancer; assay type: functional; conditions: Homo sapiens; procedure, shortened: as §1
SN12C [4] = assay: Growth inhibitory activity was determined against SN12C cancer cell line of renal cancer; assay type: functional; conditions: Homo sapiens; procedure, shortened: as §1
NCI/ADR-RES = assay: Growth inhibitory activity was determined against NCI/ADR-RES cancer cell line of Breast cancer; assay type: functional, Homo sapiens; conditions: Homo sapiens, NCI/ADR-RES; procedure, shortened: as §1
[5] = target: T1, M-phase inducer phosphatase 1 (Homo sapiens, UniProt P30304); assay: Inhibitory activity tested against cell division cycle 25A (assay using p-nitro phenyl phosphate (pNPP) as substrate)
T1 sequence (P30304 whole entry): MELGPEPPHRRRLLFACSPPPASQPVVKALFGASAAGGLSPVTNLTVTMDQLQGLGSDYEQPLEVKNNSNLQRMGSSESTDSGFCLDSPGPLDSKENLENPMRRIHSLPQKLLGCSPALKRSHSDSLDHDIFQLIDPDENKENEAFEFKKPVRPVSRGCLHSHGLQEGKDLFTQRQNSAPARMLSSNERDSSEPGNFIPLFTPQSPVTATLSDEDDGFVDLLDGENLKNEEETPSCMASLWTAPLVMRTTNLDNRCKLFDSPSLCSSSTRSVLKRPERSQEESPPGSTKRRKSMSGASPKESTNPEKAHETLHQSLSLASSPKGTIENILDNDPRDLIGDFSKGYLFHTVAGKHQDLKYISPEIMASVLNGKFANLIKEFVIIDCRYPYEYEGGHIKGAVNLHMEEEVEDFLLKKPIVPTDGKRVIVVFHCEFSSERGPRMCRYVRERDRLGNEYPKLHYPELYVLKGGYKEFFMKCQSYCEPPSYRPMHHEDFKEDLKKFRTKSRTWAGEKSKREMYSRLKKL

[6] = target: T1, M-phase inducer phosphatase 1; assay: Inhibitory activity tested against cell division cycle 25A (assay using fluorescein diphosphate (FDP) as substrate)
Procedure, shortened: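 Recombinant human GST-Cdc25A fusion protein, each batch calibrated so that FDP was dephosphorylated linearly over 20 min. Fluorescein diphosphate was the substrate. Reactions ran 15 min at 25 °C in the dark and were stopped with sodium orthovanadate. IC50 came from at least two independent runs, each in triplicate.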

786-0 [7] = assay: Growth inhibitory activity was determined against 786-0 cancer cell line of renal cancer; assay type: functional; conditions: Homo sapiens; procedure, shortened: as §1
A549 = assay: Growth inhibitory activity was determined against A549/ATCC cancer cell line of non-small cell lung cancer; assay type: functional, Homo sapiens; conditions: Homo sapiens, A549; procedure, shortened: as §1
SK-MEL-5 = assay: Growth inhibitory activity was determined against SK-MEL-5 cancer cell line of melanoma; assay type: functional, Homo sapiens; conditions: Homo sapiens, SK-MEL-5; procedure, shortened: as §1
OVCAR-8 [8] = assay: Growth inhibitory activity was determined against OVCAR-8 cancer cell lines of Ovarian cancer; assay type: functional; conditions: Homo sapiens; procedure, shortened: as §1
NCI-H23 = assay: Growth inhibitory activity was determined against NCI-H23 cancer cell line of non-small cell lung cancer; assay type: functional, Homo sapiens; conditions: Homo sapiens, NCI-H23; procedure, shortened: as §1
NCI-H522 = assay: Growth inhibitory activity was determined against NCI-H522 cancer cell line of non-small cell lung cancer; assay type: functional; conditions: Homo sapiens; procedure, shortened: as §1
U-251 = assay: Growth inhibitory activity was determined against U-251 cancer cell line of CNS cancer; assay type: functional; conditions: Homo sapiens; procedure, shortened: as §1
HCC 2998 = assay: Growth inhibitory activity was determined against HCC2998 cancer cell line colon cancer; assay type: functional, Homo sapiens; conditions: Homo sapiens, HCC 2998; procedure, shortened: as §1
COLO 205 = assay: Growth inhibitory activity was determined against COLO 205 cancer cell line colon cancer; assay type: functional, Homo sapiens; conditions: Homo sapiens, COLO 205; procedure, shortened: as §1
T47D = assay: Growth inhibitory activity was determined against T-47D cancer cell line of Breast cancer; assay type: functional, Homo sapiens; conditions: Homo sapiens, T47D; procedure, shortened: as §1
[9] = target: Receptor-type tyrosine-protein phosphatase C, CD45 (Homo sapiens) (UniProt P08575); assay: Inhibitory activity tested against human CD45 (receptor-type tyrosine-protein phosphatase C)
Sequence of Receptor-type tyrosine-protein phosphatase C, CD45 (Homo sapiens) (P08575 whole entry, looked up): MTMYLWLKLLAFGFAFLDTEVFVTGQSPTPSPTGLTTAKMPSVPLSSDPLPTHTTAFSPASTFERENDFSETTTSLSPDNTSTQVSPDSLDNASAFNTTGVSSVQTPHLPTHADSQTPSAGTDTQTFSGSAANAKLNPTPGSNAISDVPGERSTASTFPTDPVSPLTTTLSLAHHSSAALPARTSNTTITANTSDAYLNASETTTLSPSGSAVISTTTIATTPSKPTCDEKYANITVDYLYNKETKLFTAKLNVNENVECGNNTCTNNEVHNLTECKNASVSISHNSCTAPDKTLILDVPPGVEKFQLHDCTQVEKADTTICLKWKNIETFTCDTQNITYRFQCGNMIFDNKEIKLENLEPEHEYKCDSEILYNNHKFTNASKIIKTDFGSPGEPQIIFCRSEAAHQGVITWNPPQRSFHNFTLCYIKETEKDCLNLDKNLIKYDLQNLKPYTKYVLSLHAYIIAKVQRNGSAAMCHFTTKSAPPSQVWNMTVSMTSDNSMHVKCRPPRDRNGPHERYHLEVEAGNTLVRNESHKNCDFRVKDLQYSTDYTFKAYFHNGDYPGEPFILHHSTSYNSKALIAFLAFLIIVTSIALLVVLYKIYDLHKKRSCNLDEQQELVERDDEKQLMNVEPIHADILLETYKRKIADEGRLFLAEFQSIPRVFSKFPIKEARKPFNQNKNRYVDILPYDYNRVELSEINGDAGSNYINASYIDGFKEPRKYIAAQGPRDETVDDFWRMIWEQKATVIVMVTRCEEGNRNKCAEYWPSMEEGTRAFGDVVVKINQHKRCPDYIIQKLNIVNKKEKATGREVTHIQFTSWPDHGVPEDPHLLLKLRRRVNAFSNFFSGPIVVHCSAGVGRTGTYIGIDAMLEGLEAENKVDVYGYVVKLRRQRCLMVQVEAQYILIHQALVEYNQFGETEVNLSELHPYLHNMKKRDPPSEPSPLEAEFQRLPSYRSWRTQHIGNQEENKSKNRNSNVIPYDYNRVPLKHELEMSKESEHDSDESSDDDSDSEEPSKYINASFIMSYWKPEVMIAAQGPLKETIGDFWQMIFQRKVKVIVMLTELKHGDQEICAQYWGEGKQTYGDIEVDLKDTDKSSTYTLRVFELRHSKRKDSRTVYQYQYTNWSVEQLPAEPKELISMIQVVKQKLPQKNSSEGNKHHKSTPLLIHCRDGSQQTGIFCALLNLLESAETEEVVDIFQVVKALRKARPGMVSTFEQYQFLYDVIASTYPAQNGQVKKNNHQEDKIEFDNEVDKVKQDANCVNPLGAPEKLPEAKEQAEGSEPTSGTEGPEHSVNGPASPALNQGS

OVCAR-8 [10] = assay: Growth inhibitory activity was determined against OVCAR-8 cancer cell line of Ovarian cancer; assay type: functional; conditions: Homo sapiens; procedure, shortened: as §1
LOX IMVI = assay: Growth inhibitory activity was determined against LOX IMVI cancer cell line of melanoma; assay type: functional, Homo sapiens; conditions: Homo sapiens, LOX IMVI; procedure, shortened: as §1
786-0 [11] = assay: Growth inhibitory activity was determined against 786-0 cancer cell line of Renal cancer; assay type: functional; conditions: Homo sapiens; procedure, shortened: as §1
UO-31 [12] = assay: Growth inhibitory activity was determined against UO-31 cancer cell line of Renal cancer; assay type: functional; conditions: Homo sapiens; procedure, shortened: as §1
HT-29 [13] = assay: Inhibition of colon cancer in HT-29 cancer cell lines; assay type: functional; conditions: Homo sapiens
Procedure, shortened: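 Soft agar clonogenic assay of anchorage-independent growth, using HT-29 colon and A549 lung adenocarcinoma cells. The value is the compound concentration that cut colony number to 50% of control.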

SN12C [14] = assay: Growth inhibitory activity was determined against SN12C cancer cell line of Renal cancer; assay type: functional; conditions: Homo sapiens; procedure, shortened: as §1
OVCAR-3 [15] = assay: Growth inhibitory activity was determined against OVCAR-3 cancer cell line of Ovarian cancer; assay type: functional; conditions: Homo sapiens; procedure, shortened: as §1

## CC(C)CCC[C@@H](C)[C@H]1CC[C@H]2[C@@H]3CC(=O)O[C@](C)(CCCCC(=O)O)[C@H]3CC[C@]12C
HT-29 [1]
  GI50: 7.76 µM
PC-3
  GI50: 7.21 µM
BT-549 (Homo sapiens)
  GI50: 4.19 µM
SF-539
  GI50: 14.6 µM
SF-268
  GI50: > 25 µM
UO-31 [2]
  GI50: 11 µM
OVCAR-3 [3]
  GI50: 5.78 µM
SN12C [4]
  GI50: 8.3 µM
NCI/ADR-RES
  GI50: 5.55 µM
[5]
  IC50: 11.6 µM
[6]
  IC50: 5.1 µM
786-0 [7]
  GI50: 8.44 µM
A549
  GI50: 8.3 µM
SK-MEL-5
  GI50: 9.69 µM
OVCAR-8 [8]
  GI50: 5.13 µM
NCI-H23
  GI50: 4.92 µM
NCI-H522
  GI50: > 25 µM
U-251
  GI50: 6.28 µM
HCC 2998
  GI50: 4.43 µM
COLO 205
  GI50: 6.13 µM
T47D
  GI50: 7.3 µM
[9]
  IC50: > 100 µM

## CC(C)CCC[C@@H](C)[C@H]1CC[C@H]2[C@@H]3CC(=O)O[C@](C)(CCCCC#N)[C@H]3CC[C@]12C
PC-3
  GI50: 5.51 µM
OVCAR-8 [10]
  GI50: 5.19 µM
BT-549 (Homo sapiens)
  GI50: 5.89 µM
SF-539
  GI50: 5.17 µM
SF-268
  GI50: > 25 µM
LOX IMVI
  GI50: 5.35 µM
786-0 [11]
  GI50: 4.3 µM
A549
  GI50: 5.51 µM
SK-MEL-5
  GI50: 5.1 µM
UO-31 [12]
  GI50: 0.47 µM
NCI-H23
  GI50: 5.63 µM
HT-29 [13]
  GI50: 4.05 µM
NCI-H522
  GI50: > 25 µM
SN12C [14]
  GI50: 4.38 µM
U-251
  GI50: 5.04 µM
HCC 2998
  GI50: 4.71 µM
OVCAR-3 [15]
  GI50: 4.73 µM
COLO 205
  GI50: 4.75 µM
T47D
  GI50: 4.92 µM
